These results are taken from paper PMC3361572 (Chemistry & biology, 2012).

The target in series [1] is T1, MAGL (Mus musculus, UniProt O35678).
T1 sequence (O35678 1-303): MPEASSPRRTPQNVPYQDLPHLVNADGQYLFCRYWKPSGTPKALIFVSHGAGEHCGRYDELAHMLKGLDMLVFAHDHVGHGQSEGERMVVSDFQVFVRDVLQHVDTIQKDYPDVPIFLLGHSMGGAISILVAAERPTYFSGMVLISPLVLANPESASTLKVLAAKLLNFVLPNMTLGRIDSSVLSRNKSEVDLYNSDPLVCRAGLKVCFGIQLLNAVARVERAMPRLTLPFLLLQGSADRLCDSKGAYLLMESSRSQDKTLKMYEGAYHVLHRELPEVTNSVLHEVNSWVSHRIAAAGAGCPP
In words: competitive ABPP, mouse brain membrane proteome. The format is biochemical. The conditions noted are these: mouse brain proteome, competitive ABPP.

The target of series [2] is T2, FAAH (Mus musculus, UniProt O08914).
T2 sequence (O08914 1-579): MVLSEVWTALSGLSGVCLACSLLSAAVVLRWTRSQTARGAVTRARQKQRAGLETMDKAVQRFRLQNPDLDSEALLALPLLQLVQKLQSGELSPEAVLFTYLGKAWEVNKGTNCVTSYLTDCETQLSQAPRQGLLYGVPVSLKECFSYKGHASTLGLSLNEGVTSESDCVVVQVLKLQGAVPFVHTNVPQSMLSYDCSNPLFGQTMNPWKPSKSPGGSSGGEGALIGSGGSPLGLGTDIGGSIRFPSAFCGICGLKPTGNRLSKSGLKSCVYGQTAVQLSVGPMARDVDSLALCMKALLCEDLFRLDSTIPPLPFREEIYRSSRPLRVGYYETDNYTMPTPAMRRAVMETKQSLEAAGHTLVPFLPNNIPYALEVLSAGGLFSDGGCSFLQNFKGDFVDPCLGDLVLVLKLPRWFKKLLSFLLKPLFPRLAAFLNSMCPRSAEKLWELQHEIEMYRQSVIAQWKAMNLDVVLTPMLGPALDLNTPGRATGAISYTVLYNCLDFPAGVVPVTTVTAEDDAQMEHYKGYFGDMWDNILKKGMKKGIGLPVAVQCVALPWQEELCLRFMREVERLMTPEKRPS
Kind of series: competitive ABPP, mouse brain membrane proteome. It is filed as biochemical. In outline:
(§1)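 Brain (mouse or rat) or mouse lung proteomes were preincubated with the test compound, then treated with the serine hydrolase probe FP-Rh. Samples were separated by SDS-PAGE and read by in-gel fluorescence scanning. Inhibition was taken as reduced FP-Rh labelling of MAGL, ABHD6, FAAH or CES bands, and IC50 values were calculated from quantified gel bands. Three independent experiments.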

Series [3] deals with T3, MAGL (Rattus norvegicus, UniProt Q8R431).
T3 sequence (Q8R431 1-303): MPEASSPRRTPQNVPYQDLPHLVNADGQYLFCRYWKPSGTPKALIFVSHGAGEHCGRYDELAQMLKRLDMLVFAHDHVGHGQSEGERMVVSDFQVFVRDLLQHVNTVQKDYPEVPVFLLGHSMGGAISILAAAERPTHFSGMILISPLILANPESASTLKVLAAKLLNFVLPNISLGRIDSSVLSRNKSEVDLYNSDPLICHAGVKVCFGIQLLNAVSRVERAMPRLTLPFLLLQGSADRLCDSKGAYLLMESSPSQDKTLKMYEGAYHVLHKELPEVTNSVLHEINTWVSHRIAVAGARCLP
In words: competitive ABPP, rat brain membrane proteome. It is filed as biochemical. The conditions noted are these: read-out: IC50 (95% CI), rat MAGL; competitive ABPP, rat brain membrane proteome. The essentials: as §1

Series [4] concerns the target T4, FAAH (Rattus norvegicus, UniProt P97612).
T4 sequence (P97612 1-579): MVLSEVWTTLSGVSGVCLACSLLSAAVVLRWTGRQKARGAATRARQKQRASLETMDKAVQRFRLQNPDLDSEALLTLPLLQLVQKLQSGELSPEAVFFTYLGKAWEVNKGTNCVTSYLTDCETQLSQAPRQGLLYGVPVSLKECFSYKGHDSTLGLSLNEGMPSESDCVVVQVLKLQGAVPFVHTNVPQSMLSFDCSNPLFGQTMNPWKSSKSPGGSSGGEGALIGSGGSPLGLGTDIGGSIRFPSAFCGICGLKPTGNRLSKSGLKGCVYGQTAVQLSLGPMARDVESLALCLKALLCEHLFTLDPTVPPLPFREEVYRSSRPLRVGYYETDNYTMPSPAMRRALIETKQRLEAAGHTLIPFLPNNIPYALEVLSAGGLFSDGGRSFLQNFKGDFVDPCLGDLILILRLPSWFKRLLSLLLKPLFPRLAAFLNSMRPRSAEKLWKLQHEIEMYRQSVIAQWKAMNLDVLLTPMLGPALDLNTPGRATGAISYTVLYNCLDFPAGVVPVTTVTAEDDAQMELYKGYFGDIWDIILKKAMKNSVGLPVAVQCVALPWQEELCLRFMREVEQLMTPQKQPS
Kind of series: competitive ABPP, rat brain membrane proteome. The format is biochemical. The conditions noted are these: read-out: IC50 (95% CI), rat FAAH; competitive ABPP, rat brain membrane proteome. The essentials: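 Rat brain proteome pre-treated with test compound, then labelled with the serine hydrolase-directed fluorophosphonate-rhodamine (FP-Rh) activity-based probe. Proteins separated by SDS-PAGE and detected by in-gel fluorescence scanning. Inhibition scored as loss of FP-Rh labelling of the FAAH band. IC50 calculated from the gel-based ABPP data.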

For another series, the target named is T5, hMAGL (Homo sapiens, UniProt Q99685).
T5 sequence (Q99685 1-303): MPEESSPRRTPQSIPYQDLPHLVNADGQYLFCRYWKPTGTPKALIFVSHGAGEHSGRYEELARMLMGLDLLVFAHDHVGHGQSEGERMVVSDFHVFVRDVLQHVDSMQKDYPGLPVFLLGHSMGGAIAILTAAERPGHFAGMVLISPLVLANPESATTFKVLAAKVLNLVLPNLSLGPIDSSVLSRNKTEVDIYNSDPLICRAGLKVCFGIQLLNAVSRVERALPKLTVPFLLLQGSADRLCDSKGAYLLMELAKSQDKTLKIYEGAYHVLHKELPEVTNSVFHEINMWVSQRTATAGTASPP
In words: competitive ABPP, proteomes of transiently transfected HEK293T cells. It is filed as biochemical. The conditions noted are these: read-out: IC50 (95% CI), human MAGL, transfected HEK293T cell proteome.

Another series concerns the target T6, hFAAH (Homo sapiens, UniProt O00519).
T6 sequence (O00519 1-579): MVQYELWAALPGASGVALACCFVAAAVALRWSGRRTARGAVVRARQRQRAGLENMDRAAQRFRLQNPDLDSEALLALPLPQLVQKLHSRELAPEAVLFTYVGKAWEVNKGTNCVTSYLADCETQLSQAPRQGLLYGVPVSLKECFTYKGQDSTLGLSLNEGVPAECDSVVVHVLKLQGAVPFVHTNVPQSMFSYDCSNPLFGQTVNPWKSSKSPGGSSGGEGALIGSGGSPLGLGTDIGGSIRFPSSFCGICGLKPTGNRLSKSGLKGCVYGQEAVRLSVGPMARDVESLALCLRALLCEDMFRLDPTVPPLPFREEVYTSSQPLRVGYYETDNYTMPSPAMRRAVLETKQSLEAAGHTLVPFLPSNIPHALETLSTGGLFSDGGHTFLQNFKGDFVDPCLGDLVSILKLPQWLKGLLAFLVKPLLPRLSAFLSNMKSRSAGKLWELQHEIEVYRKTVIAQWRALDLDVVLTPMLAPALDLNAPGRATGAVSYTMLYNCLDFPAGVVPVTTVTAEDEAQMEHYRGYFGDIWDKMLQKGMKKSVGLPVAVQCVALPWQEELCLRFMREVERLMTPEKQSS
The description is as above. The format is biochemical. To be noted: for IC50: read-out: IC50 (95% CI), human FAAH, competitive ABPP, transfected HEK293T cell proteome.

Series [5] has as its system other rat brain serine hydrolases. Kind of series: competitive ABPP, rat brain proteome, other serine hydrolases. The format is biochemical. In outline:
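Rat brain proteome was preincubated with test compound, then labelled with the serine hydrolase-directed probe FP-rhodamine. Proteins were separated by SDS-PAGE and scanned by in-gel fluorescence. Inhibition of individual serine hydrolases was scored as reduced probe labelling.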

The target in series [6] is T2, FAAH. Kind of series: competitive ABPP of brain from inhibitor-treated mice. The format is in vivo.
Series [7] has as its system brain 2-AG, AA, AEA, PEA, OEA. In words: brain lipid profile of inhibitor-treated mice. It is filed as in vivo, mouse. To be noted: 40 mg kg^−1 p.o., six days.
In series [8] the test system is carboxylesterase (CES) enzymes. In words: gel-based ABPP of liver, lung and spleen from inhibitor-treated mice. It is filed as in vivo, mouse.
For series [9] the following is noted: previously noted by the authors, no reference given; cited from earlier work.
For series [10] the following is noted: no reference given; cited from earlier work.

For `O=C(OC(C(F)(F)F)C(F)(F)F)N1CCN(Cc2cccc(Oc3ccccc3)c2)CC1` [JW642], at MAGL [1], the “potency for MAGL relative to FAAH” value is listed as greater than 1000 fold. Further, at FAAH [2] (competitive ABPP, up to 10 μM), the FAAH reactivity entry is on record as “no observable FAAH reactivity up to 10 μM”. Moreover, the IC50 is 0.014 µM on MAGL [3], 14 µM at FAAH [4], 0.0037 µM on hMAGL and 20.6 µM on hFAAH. Moreover, in [5], the “additional off-target reactivity with other rat brain serine hydrolases” value is “did not detect any additional off-target reactivity”.

As to `CN(Cc1cccc(-c2ccncc2)c1)C(=O)OC(C(F)(F)F)C(F)(F)F` [JW618], the “FAAH inhibition / cross-reactivity (gel-based ABPP)” value at FAAH [2] (mouse brain proteome, concentration range tested 0.001–50 μM) is on record as “no detectable crossreactivity with FAAH”. Besides, the figures for the IC50 at MAGL [3], at FAAH [4] and on hFAAH were 0.385 µM, greater than 50 µM and greater than 50 µM, respectively. For the same molecule, in [5], the “additional off-target reactivity with other rat brain serine hydrolases” value is “did not detect any additional off-target reactivity”.

In the case of `O=C(Oc1ccc([N+](=O)[O-])cc1)N1CCC(C(O)(c2ccc3c(c2)OCO3)c2ccc3c(c2)OCO3)CC1` [JZL184, reference compound], the values for the IC50 at MAGL [3], on FAAH [4] and at hFAAH were 0.262 µM, 3.57 µM and greater than 50 µM, respectively. Moreover, the “cross-reactivity with hFAAH (competitive ABPP)” value at hFAAH (lysates of HEK293T cells transfected with hFAAH) was “no detectable cross-reactivity with FAAH up to 50 μM”. Further, the “brain FAAH inhibition, chronic dosing” value at FAAH [6] (40 mg kg^−1 p.o., six days) is “not only inhibited MAGL, but also FAAH”. Also, the “inhibition of brain FAAH” value on FAAH [6] (highest dose tested 40 mg kg^−1 p.o., 4 h) is “partially inhibit FAAH”. Besides, in series [7], the “brain 2-AG and NAE levels, chronic dosing” value was “increases in both 2-AG and NAEs”. Also, the “CES inhibition in peripheral tissues, chronic dosing” value in series [8] (40 mg kg^−1 p.o., six days) is “several CES enzymes in peripheral tissues”. Moreover, the “reactivity with CESs in liver, lung and spleen” value in series [8] (1–40 mg kg^−1 p.o., 4 h) is recorded as “significant reactivity with several CESs”. The “solubility in dosing vehicle” value in series [9] is “limited solubility”.

Take `OC(C(F)(F)F)C(F)(F)F` [hexafluoroisopropanol]: the pKa in series [10] is given as ~ 9.3.
